# Assay results: ChEMBL document CHEMBL4610015, “Scaffold-hopping identifies furano[2,3-d]pyrimidine amides as potent Notum inhibitors” (Bioorg Med Chem Lett, 2020)
# How the values were obtained:
# [1] = molecular target: T1, Palmitoleoyl-protein carboxylesterase NOTUM (Homo sapiens, UniProt Q6P988, C330S); format: cell-based
# [2] = Apparent permeability across apical to basolateral membrane in dog MDCK-MDR1 cells; format: ADME, cell-based, Canis lupus familiaris
# [3] = Apparent permeability across basolateral to apical membrane in dog MDCK-MDR1 cells; format: ADME, cell-based, Canis lupus familiaris
# [4] = Intrinsic clearance in mouse liver microsomes; format: ADME, Microsome; details: read-out: CLH
# [5] = Efflux ratio of apparent permeability in dog MDCK-MDR1 cells; format: ADME, cell-based, Canis lupus familiaris
# [6] = Stability of the compound in citrate buffer at pH 4 measured up to 24 hrs by UPLC-MS analysis; format: physicochemical; details: pH 4, 24 h
# In short: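 Incubated in 0.1 M citrate buffer at pH 4 and sampled at several time points up to 24 h. The parent amide was monitored by UPLC-MS.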
# [7] = molecular target: T1, Palmitoleoyl-protein carboxylesterase NOTUM; format: ADME, cell-based; details: 72 h
# T1 sequence (Q6P988 20-496 C330S limits assumed): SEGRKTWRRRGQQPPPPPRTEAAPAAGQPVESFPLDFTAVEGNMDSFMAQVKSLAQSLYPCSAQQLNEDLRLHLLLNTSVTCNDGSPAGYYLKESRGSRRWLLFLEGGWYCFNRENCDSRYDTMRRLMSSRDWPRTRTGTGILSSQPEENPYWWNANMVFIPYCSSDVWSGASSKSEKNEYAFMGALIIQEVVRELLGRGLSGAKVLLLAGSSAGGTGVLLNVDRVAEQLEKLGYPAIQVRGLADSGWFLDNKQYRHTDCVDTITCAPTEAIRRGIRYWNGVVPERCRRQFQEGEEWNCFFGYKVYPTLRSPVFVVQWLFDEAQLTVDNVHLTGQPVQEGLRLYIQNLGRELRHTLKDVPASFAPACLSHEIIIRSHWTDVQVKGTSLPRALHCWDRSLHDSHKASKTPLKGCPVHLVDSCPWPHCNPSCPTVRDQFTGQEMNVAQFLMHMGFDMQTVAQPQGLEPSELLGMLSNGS
SMILES,IC50 [1] [nM],Papp A→B [2] [×10⁻⁶ cm/s],Papp B→A [3] [×10⁻⁶ cm/s],microsomal CLint [4] [µL/min/mg],efflux ratio [5],Stability [6],Stability [7]
Cc1sc2ncnc(SCC(=O)O)c2c1Cl,3,–,–,–,–,–,–
O=C(CSc1ncnc2c(C3CC3)c(Cl)sc12)N1CCn2cnnc2C1,1.1,0.95,93,29,98,–,–
O=C1CN(C(=O)CSc2ncnc3c(C4CC4)c(Cl)sc23)CCN1,–,7.9,65,24,8.2,–,–
Cc1sc2ncnc(SCC(=O)N3CCn4cnnc4C3)c2c1Cl,–,–,–,–,–,Stable,Stable
O=C1CN(C(=O)CSc2ncnc3c(C4CC4)c(Cl)sc23)CN1,–,3.8,14,19,3.7,–,–
O=C(CSc1ncnc2c(C3CC3)c(Cl)sc12)N1CCOCC1,–,40,38,> 500,0.95,–,–
Cc1sc2ncnc(SCC(=O)N3CC(=O)N(C)C3)c2c1Cl,–,–,–,–,–,Stable,Stable
